For data set [1], the species on record is Rattus norvegicus. Description: Induction of AMPK phosphorylation in 2 hrs serum starved rat differentiated L6 myotubes after 1 hr. The method in brief:
(§1)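 Fully differentiated L6 myotubes were serum-starved 2 h, then treated 1 h across a dose series. Phospho-AMPK (Thr172) and phospho-ACC (Ser79) were detected by Western blot. Three independent experiments.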

For data set [2], the species on record is Rattus norvegicus. As to the kind of experiment: Induction of AMPK-dependent ACC phosphorylation in 2 hrs serum starved rat differentiated L6 myotubes after 1 hr. The procedure, abridged:
as §1

Data set [3] concerns L6. As to the kind of experiment: Cytotoxicity against rat L6 cells upto 10 uM after 24 hrs by MTT assay. In kind it is cell-based. The note with it: l6, 24 h. The method in brief: (§2)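 Differentiated L6 myoblasts were exposed to a concentration range of compounds for 24 h at 37 °C. MTT (5 mg/mL) was added for 3 h, formazan was dissolved in DMSO, and absorbance was read at 550 nm against 690 nm reference. Mean of three independent experiments ± SE.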
In general terms: Tetrazolium assays rely on reduction of a dye to a coloured formazan, in cell work by metabolically active cells.

Data set [4] relates to Mus musculus. Description: Antidiabetic activity in C57BLKS/J-db/db mouse assessed as decrease in area under curve at 50 mg/kg/day, po for 4 weeks by insulin tolerance test. In kind it is functional. On the set-up: scale not given: the % may be the effect or the level left.
For data set [5], the system named is Mus musculus. As to the kind of experiment: Antidiabetic activity in high fat diet-fed C57BL/6J mouse assessed as decrease in plasma insulin level at 250 mg/kg/day, po for 4 weeks. The class given is functional. The arrangement: scale not given: the % may be the effect or the level left. The method in brief:
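DIO male C57BL/6J mice (60 kcal% fat diet for 8 weeks) were gavaged daily in 0.5% microcrystalline cellulose/1.6% lactose vehicle. Plasma insulin was determined by ELISA after 4 weeks of treatment. Mean ± SE, n = 5–8.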

Data set [6] relates to Mus musculus. As to the kind of experiment: Antiobese activity in high fat diet-fed C57BL/6J mouse assessed as decrease in plasma triglyceride level at 250 mg/kg/day, po for 6 weeks. In kind it is functional. The arrangement: scale not given: the % may be the effect or the level left. The method in brief: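 DIO male C57BL/6J mice received daily oral dosing in cellulose/lactose vehicle for 6 weeks and were killed after the final dose. Plasma and liver triglycerides were measured by triglyceride assay kit, and fat depots were weighed.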

Data set [7] deals with Mus musculus. Description: Antiobese activity in C57BLKS/J-db/db mouse assessed as decrease in plasma triglyceride level at 250 mg/kg/day, po […]. The arrangement: scale not given: the % may be the effect or the level left. The class given is functional. The procedure, abridged:
(§3)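 db/db mice were gavaged once daily in 0.5% microcrystalline cellulose/1.6% lactose vehicle for 6 weeks and killed after the final dose. Plasma triglycerides were measured with a colorimetric triglyceride assay kit.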

For data set [8], the system named is Mus musculus. As to the kind of experiment: Antidiabetic activity in high fat diet-fed C57BL/6J mouse assessed as decrease in blood glucose level at 250 mg/kg/day, po for 4 weeks measured after 60 mins by intraperitoneal glucose tolerance test. The class given is functional, organism-based. The procedure, abridged: (§4)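 High-fat-diet (60 kcal%, 8 weeks) male C57BL/6J mice were randomized by body weight and fed glucose, then dosed orally once daily in cellulose/lactose vehicle. ipGTT was done at 4 weeks: D-glucose 2 g/kg ip, glucometer readings at 0, 15, 30, 60, 90 and 120 min. n = 5–8.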

The test system of data set [9] is Mus musculus. Description: Antidiabetic activity in C57BLKS/J-db/db mouse assessed as reduction of fasting blood glucose level at 250 mg/kg/day, po for 5 weeks. In kind it is functional, organism-based.
The test system of data set [10] is Mus musculus. As to the kind of experiment: Antidiabetic activity in high fat diet-fed C57BL/6J mouse assessed as decrease in blood glucose level at 250 mg/kg/day, po for 4 weeks measured after 120 mins by intraperitoneal glucose tolerance test. In kind it is functional, organism-based. The method in brief: as §4
Data set [11] has as its system L6. Description: Increase in glucose uptake in rat differentiated L6 myotubes after 1 hr relative to untreated control. The class given is functional. The procedure, abridged:
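Fully differentiated L6 myotubes were serum-starved 2 h, then treated with compound for 15 min to 2 h (dose series at 1 h). Glucose uptake was measured relative to DMSO control. Mean of three independent experiments ± SE.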

Data set [12] relates to L6. Description: Cytotoxicity against rat L6 cells upto 40 uM after 24 hrs by MTT assay. The note with it: l6, 24 h. In kind it is cell-based. The method in brief:
as §2

Data set [13] concerns Mus musculus. Description: Toxicity in C57BLKS/J-db/db mouse assessed as change in food intake at 50 mg/kg/day, po for 6 weeks. On the set-up: route oral. In kind it is organism-based. Particulars: in vivo, 1008 h. The method in brief:
(§5)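 db/db mice (half male, half female) were dosed by oral gavage daily for 6 weeks in 0.5% microcrystalline cellulose/1.6% lactose vehicle. Body weight and food intake were recorded daily. Mice were killed after the final dose, and liver and fat depots were weighed and expressed relative to body weight.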

Data set [14] concerns Mus musculus. As to the kind of experiment: Toxicity in C57BLKS/J-db/db mouse assessed as change in body weight at 50 mg/kg/day, po for 6 weeks. In kind it is organism-based. On the set-up: route oral. Particulars: in vivo, 1008 h. The procedure, abridged: as §5
Data set [15] in a line: Oral bioavailability in 12 hrs fasting Sprague-Dawley rat at 20 mg/kg. The note with it: in vivo. In kind it is ADME, organism-based.
Data set [16] deals with Mus musculus. Description: Antidiabetic activity in C57BLKS/J-db/db mouse assessed as decrease in fed blood glucose level at 50 mg/kg/day, po for 4 weeks. On the set-up: scale not given: the % may be the effect or the level left. In kind it is functional.
Data set [17] can be described thus: Stability in acidic buffer at pH 2 after 6 hrs by HPLC. The class given is physicochemical. Particulars: acidic buffer, pH 2. The method in brief:
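A 0.5 mg/mL solution in acetonitrile was adjusted to pH 2 with H3PO4 and analyzed over 6 h by HPLC. Conditions: C18 column at 25 °C, 58% acetonitrile in 0.05 mol/L KH2PO4/0.005 mol/L SDS, 1 mL/min, detection at 320 nm.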

Data set [18] concerns Mus musculus. As to the kind of experiment: Antidiabetic activity in C57BLKS/J-db/db mouse assessed as decrease in fed blood glucose level at 50 mg/kg/day, po for 3 weeks. In kind it is functional. On the set-up: scale not given: the % may be the effect or the level left.
The subject of data set [19] is Mus musculus. Description: Toxicity in C57BLKS/J-db/db mouse assessed as increase in subcutaneous fat at 50 mg/kg/day, po for 6 weeks. Particulars: in vivo, 1008 h. In kind it is organism-based. On the set-up: route oral. The method in brief:
as §5

Data set [20] concerns Mus musculus. As to the kind of experiment: Antidiabetic activity in C57BLKS/J-db/db mouse assessed as reduction of fasting blood glucose level at 50 mg/kg/day, po for 3 weeks. In kind it is functional. On the set-up: scale not given: the % may be the effect or the level left.
Data set [21] has as its system Mus musculus. Description: Antiobese activity in C57BLKS/J-db/db mouse assessed as decrease in plasma triglyceride level at 50 mg/kg/day, po […]. The class given is functional. The method in brief:
as §3

Data set [22] is described as follows: Aqueous solubility of compound in distilled water. The class given is physicochemical. The method in brief: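 Excess solid was suspended in distilled water and stirred 24 h at 25 ± 0.5 °C. The suspension was filtered, and dissolved concentration was measured by HPLC.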
For data set [23], the system named is Mus musculus. Description: Toxicity in C57BLKS/J-db/db mouse assessed as reduction in liver weight at 50 mg/kg/day, po for 6 weeks. The class given is organism-based. On the set-up: route oral; scale not given: the % may be the effect or the level left. Particulars: in vivo, 1008 h. The procedure, abridged:
as §5

Data set [24] deals with Mus musculus. Description: Antidiabetic activity in C57BLKS/J-db/db mouse assessed as alleviation of glucose tolerance at 50 mg/kg/day, po for 3 weeks by intraperitoneal glucose tolerance test. In kind it is functional, organism-based. The method in brief:
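Male and female C57BLKS/J-db/db mice, randomized at 6 weeks of age by body weight and fed glucose, were gavaged once daily in vehicle (0.5% microcrystalline cellulose, 1.6% lactose). For ipGTT, D-glucose was given at 2 g/kg ip, and blood glucose was read by glucometer at 0, 15, 30, 60, 90 and 120 min.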

The source made the active and inactive calls. No cut-off for these calls is given here. Where only a bound is given, the exact number is not on record here.

In the case of `CCC1(CC)c2c(ccc(OC)c2OC)CC2=[N+]1CCc1cc3c(cc12)OCO3.[Cl-]` [8,8-Diethyldihydroberberine], the Activity entry was “Dose-dependent effect” in the data set listed under Rattus norvegicus [1], “Dose-dependent effect” in the data set filed under Rattus norvegicus [2] and “Toxic” in the data set with L6 [3].
As for `CN(C)C(=N)NC(=N)N` [METFORMIN], the Activity with Mus musculus [4] turned out to be 14%; in the data set with Mus musculus [5], 43%; with Mus musculus [6], 33%; with Mus musculus [7], 23%. Further, the result with Mus musculus [8], in the data set with Mus musculus [9] and in the data set with Mus musculus [10] was Active.
With `CCCC1(CCC)c2c(ccc(OC)c2OC)CC2=[N+]1CCc1cc3c(cc12)OCO3.[Cl-]` [8,8-Dipropyldihydroberberine], the Activity in the data set on L6 [11] is reported as 62%; with L6 [12], “Non-toxic”.
As a reminder, the bioavailability is the share of a dose that reaches the circulation, judged against a reference dose that is usually intravenous. What is called solubility is how much of the substance goes into solution per volume. `COc1ccc2c(c1OC)CN1CCc3cc4c(cc3C1=C2)OCO4` [DIHYDROBERBERINE]: the Activity result in the data set on Mus musculus [13] is reported as “Non-toxic”; in the data set on Mus musculus [14], “Non-toxic”; with Mus musculus [4] it was 12%; in the data set with Mus musculus [16], 18%; in the data set on Mus musculus [18], 25%; in the data set with Mus musculus [19], 14%. The Activity was 17% with Mus musculus [20] and 11% in the data set with Mus musculus [23]. This molecule also returned a bioavailability in [15] of 2.65%. For the same molecule, the decrease in content after 6 h at 6 h in data set [17] worked out at 17%. For the same molecule, the result in the data set with Mus musculus [21] and in the data set with Mus musculus [24] was inactive. Also, the solubility in data set [22] is less than 1000 µg/mL.
